Laboratory results taken from ChEMBL document CHEMBL1124824, “Synthesis and biological activity of atrial natriuretic factor analogues: effect of modifications to the disulfide bridge” (J Med Chem, 1990).
Positions of bridges follow the written chain, without caps; N, C: chain ends. Non-standard residues stand in square brackets, D forms with d. Residues, ends and D or L forms follow the SMILES beside them. Asu = N[C@@H](CCCCCC(=O)O)C(=O)O; Mpa = O=C(O)CCS

Legend:
Rattus norvegicus [1] = organism: Rattus norvegicus; assay: Compound was tested for the K+ excretion for treated over control animals.; assay type: functional
How it was run: (§1)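 Male Sprague-Dawley rats (300-325 g) under halothane/lidocaine had femoral artery, femoral vein and bladder cannulated. After at least 1 h of recovery in restraint, they received Ringer's (1.2 mL/h), with 10-min urine collections over a 30-min control period. Infusion of 0.5 μg/kg per min for 30 min and a 30-min Ringer's recovery followed. Na+, K+ and Cl- were measured with an electrolyte analyzer, reported as treated minus control μmol/sample. Volume ratio is treated/control over three consecutive 10-min samples, six animals.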

Rattus norvegicus [2] = organism: Rattus norvegicus; assay: Compound was tested for antihypertensive activity in 5/6 nephrectomized rats.; assay type: functional
How it was run: (§2)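 Rats were anesthetized with halothane after skin infiltration with 2% lidocaine, and the femoral artery and vein were cannulated. After recovery, arterial pressure was recorded. A saline control period was followed by i.v. infusion in 30-min steps at 0.1, 0.2, 0.5 and 1.0 μg/kg per min (70 μL/kg per min). Hydralazine (100 μg/kg per min) was given for standardization. ED50 is in nmol/kg per min, from six animals.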

Rattus norvegicus [3] = assay: Compound was tested for diuretic activity and the ratio of urine volume for treated over control animals was reported after infused at a dose of 0.5 ug/kg.; assay type: functional; how it was run: as §1
Rattus norvegicus [4] = organism: Rattus norvegicus; assay: Compound was tested for the Na+ excretion for treated over control animals.; assay type: functional; how it was run: as §1
Rattus norvegicus [5] = organism: Rattus norvegicus; assay: Compound was tested for the Cl- excretion for treated over control animals.; assay type: functional; how it was run: as §1
Rattus norvegicus [6] = organism: Rattus norvegicus; assay: Compound was tested for antihypertensive activity in DOCA nephrectomized rats.; assay type: functional; how it was run: as §2
Oryctolagus cuniculus = organism: Oryctolagus cuniculus; assay: Compound was tested for the inhibition of the stimulated contractions of the superfused rabbit thoracic aortic rings.; assay type: functional, Aorta
How it was run: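 Rabbit thoracic aorta rings (4 mm) were held isometrically at 10-g resting tension, superfused and precontracted with phenylephrine. Test peptide was added to the superfusate above the tissue in successively higher doses after each recovery. Doses were based on peptide content. EC50 came from the dose-response curve, mean of three determinations ± SEM.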

Rattus norvegicus [7] = organism: Rattus norvegicus; assay: Compound was tested for the Cl- excretion for treated over control animals, the electrolytes tested are; assay type: functional; how it was run: as §1
Rattus norvegicus [8] = organism: Rattus norvegicus; assay: Compound was tested for the K+ excretion for treated over control animals, the electrolytes tested are; assay type: functional; how it was run: as §1
Rattus norvegicus [9] = organism: Rattus norvegicus; assay: Compound was tested for the Na+ excretion for treated over control animals, the electrolytes tested are; assay type: functional; how it was run: as §1
[10] = target: T1, Atrial natriuretic peptide receptor 2 (Bos taurus, UniProt P46197); assay: Binding affinity was determined based on the displacement of [125]r-ANF (99-126) from binding sites on bovine adrenal zona glomerulosa cell membranes (Atrionatriuretic peptide receptor B)
T1 sequence (P46197 whole entry): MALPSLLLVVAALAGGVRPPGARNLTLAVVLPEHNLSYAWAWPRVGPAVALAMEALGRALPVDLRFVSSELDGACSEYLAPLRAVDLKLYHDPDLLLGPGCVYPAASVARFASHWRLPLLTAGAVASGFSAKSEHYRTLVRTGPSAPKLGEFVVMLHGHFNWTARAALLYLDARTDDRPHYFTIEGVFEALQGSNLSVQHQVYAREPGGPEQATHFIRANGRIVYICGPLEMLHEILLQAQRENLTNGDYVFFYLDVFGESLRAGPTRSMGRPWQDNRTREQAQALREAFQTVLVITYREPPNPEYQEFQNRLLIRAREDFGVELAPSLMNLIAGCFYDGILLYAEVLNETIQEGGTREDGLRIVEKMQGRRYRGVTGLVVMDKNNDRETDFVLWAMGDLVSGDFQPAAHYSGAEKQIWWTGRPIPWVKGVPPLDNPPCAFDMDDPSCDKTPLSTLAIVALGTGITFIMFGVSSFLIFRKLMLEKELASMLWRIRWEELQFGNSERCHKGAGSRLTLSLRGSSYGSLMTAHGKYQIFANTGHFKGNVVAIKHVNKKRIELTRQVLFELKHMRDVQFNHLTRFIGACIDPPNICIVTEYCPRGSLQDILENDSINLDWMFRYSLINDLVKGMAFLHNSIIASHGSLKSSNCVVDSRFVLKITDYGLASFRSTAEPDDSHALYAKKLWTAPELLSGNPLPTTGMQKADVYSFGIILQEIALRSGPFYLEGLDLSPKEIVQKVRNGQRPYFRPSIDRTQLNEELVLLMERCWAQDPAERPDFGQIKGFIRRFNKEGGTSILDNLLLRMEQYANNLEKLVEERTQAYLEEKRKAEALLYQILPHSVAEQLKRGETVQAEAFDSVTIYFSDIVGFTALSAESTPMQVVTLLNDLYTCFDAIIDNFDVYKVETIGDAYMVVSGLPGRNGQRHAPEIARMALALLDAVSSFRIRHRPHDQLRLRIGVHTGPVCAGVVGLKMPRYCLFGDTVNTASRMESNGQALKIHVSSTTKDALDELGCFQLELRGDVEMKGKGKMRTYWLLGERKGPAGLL

[11] = target: T2, Atrial natriuretic peptide receptor 3 (Mus musculus, UniProt P70180); assay: Binding affinity was determined based on the displacement of [125]r-ANF (99-126) from binding sites on mouse fibroblasts (NIH 3T3) cells (Atrionatriuretic peptide receptor C).
T2 sequence (P70180 whole entry): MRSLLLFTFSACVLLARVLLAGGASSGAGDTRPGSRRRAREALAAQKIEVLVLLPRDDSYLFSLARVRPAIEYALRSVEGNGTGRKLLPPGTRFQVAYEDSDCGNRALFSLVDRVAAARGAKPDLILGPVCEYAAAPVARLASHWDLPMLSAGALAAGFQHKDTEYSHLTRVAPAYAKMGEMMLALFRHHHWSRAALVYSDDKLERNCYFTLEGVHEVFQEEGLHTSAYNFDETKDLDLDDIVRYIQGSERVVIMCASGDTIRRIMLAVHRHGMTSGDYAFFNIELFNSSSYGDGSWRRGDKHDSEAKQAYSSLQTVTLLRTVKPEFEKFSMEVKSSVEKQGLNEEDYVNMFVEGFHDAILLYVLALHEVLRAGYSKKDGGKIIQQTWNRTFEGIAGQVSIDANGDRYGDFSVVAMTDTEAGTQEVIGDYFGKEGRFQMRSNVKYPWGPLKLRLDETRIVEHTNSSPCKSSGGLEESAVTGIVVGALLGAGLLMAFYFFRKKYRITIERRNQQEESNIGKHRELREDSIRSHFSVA

Row | Compound | Electrolyte excretion (Rattus norvegicus [1]) [uM sample-1] | ED50 (Rattus norvegicus [2]) [nM/min/kg] | Ratio (Rattus norvegicus [3]) | Electrolyte excretion (Rattus norvegicus [4]) [uM sample-1] | Electrolyte excretion (Rattus norvegicus [5]) [uM sample-1] | ED50 (Rattus norvegicus [6]) [nM/min/kg] | EC50 (Oryctolagus cuniculus) [M 50ul-1] | Electrolyte excretion (Rattus norvegicus [7]) [uM sample-1] | Electrolyte excretion (Rattus norvegicus [8]) [uM sample-1] | Electrolyte excretion (Rattus norvegicus [9]) [uM sample-1] | IC50 [10] [nM] | IC50 [11] [nM]
1 | CC[C@H](C)[C@@H]1NC(=O)[C@H](CCCN=C(N)N)NC(=O)[C@H](CC(=O)O)NC(=O)[C@H]([C@@H](C)CC)NC(=O)[C@H](CCCN=C(N)N)NC(=O)CNC(=O)CNC(=O)[C@H](Cc2ccccc2)NC(=O)CCCCC[C@@H](C(=O)N[C@@H](CC(N)=O)C(=O)N[C@@H](CO)C(=O)N[C@@H](Cc2ccccc2)C(=O)N[C@@H](CCCN=C(N)N)C(=O)N[C@@H](Cc2ccc(O)cc2)C(=O)O)NC(=O)CNC(=O)[C@H](CC(C)C)NC(=O)CNC(=O)[C@H](CO)NC(=O)[C@H](CCC(N)=O)NC(=O)[C@H](C)NC(=O)CNC1=O (FGGRIDRIGAQSGLG[Asu]NSFRY-OH; lactam N-16) | 0 | 5.7 | 2.1 | 4.8 | 10 | – | – | – | – | – | – | –
2 | CC[C@H](C)[C@@H]1NC(=O)[C@H](CCCN=C(N)N)NC(=O)[C@H](CC(=O)O)NC(=O)[C@H]([C@@H](C)CC)NC(=O)[C@H](CCCN=C(N)N)NC(=O)CNC(=O)CNC(=O)[C@H](Cc2ccccc2)NC(=O)CCSSC[C@@H](C(=O)N[C@@H](CC(N)=O)C(=O)N[C@@H](CO)C(=O)N[C@@H](Cc2ccccc2)C(=O)N[C@@H](CCCN=C(N)N)C(=O)N[C@@H](Cc2ccc(O)cc2)C(=O)O)NC(=O)CNC(=O)[C@H](CC(C)C)NC(=O)CNC(=O)[C@H](CO)NC(=O)[C@H](CCC(N)=O)NC(=O)[C@H](C)NC(=O)CNC1=O ([Mpa]FGGRIDRIGAQSGLGCNSFRY-OH; disulfide 1-17) | – | 1.5 | 1.7 | – | – | 1.1 | 1.1e-10 | 52.9 | 22.6 | 30.4 | 1.03 | 0.22
